{"source": "ChEMBL document CHEMBL2150950", "about": "“Effect of 4-aryl-2-methyl-5-nitro-1,4-dihydropyridine-3-carboxylates on the guinea pig papillary muscle and isolated human vena saphena magna that is used for coronary artery bypass grafting” (2011)", "key": {"[1]": {"assay": "(§1) Ionotropic effect in guinea pig ventricle papillary muscles assessed as lengthening of 50% repolarized cardiac action potential duration time at 10^-6 M by microelectrode technique relative to untreated control (reference value: 180 to 192 APD50 ms) in presence of 2 x 10^-5 M KATP channel blocker glibenclamide", "assay_type": "functional, Cavia porcellus"}, "[2]": {"assay": "as §1, with “at 10^-5” for “at 10^-6”, “of 3.1” for “of 2”, “x 10^-6” for “x 10^-5”, “M inward rectifier current” for “M KATP channel”, “blocker BaCl2” for “blocker glibenclamide”", "assay_type": "functional, Cavia porcellus"}, "[3]": {"assay": "(§2) Ionotropic effect in guinea pig ventricle papillary muscles assessed as lengthening of 90% repolarized cardiac action potential duration time at 10^-7 M by microelectrode technique relative to untreated control (reference value: 209 to 222 APD50 ms) in presence of 3.1 x 10^-6 M inward rectifier current blocker BaCl2", "assay_type": "functional, Cavia porcellus"}, "[4]": {"assay": "as §2, with “10^-4” for “10^-7”, “1” for “3.1”, “IKr channel” for “inward rectifier current”, “Sotalol” for “BaCl2”", "assay_type": "functional, Cavia porcellus"}, "[5]": {"assay": "as §1, with “10%” for “50%”, “52” for “180”, “54 APD10” for “192 APD50”", "assay_type": "functional, Cavia porcellus"}, "[6]": {"assay": "as §2, with “10^-6” for “10^-7”, “1” for “3.1”, “IKr channel” for “inward rectifier current”, “Sotalol” for “BaCl2”", "assay_type": "functional, Cavia porcellus"}, "[7]": {"assay": "as §1, with “25%” for “50%”, “120” for “180”, “131 APD25” for “192 APD50”", "assay_type": "functional, Cavia porcellus"}, "[8]": {"assay": "Ionotropic effect in guinea pig right ventricle papillary muscles assessed as contraction force at 10^-4 M by force transduction assay relative to untreated control (reference value: 100%) in presence of 1 x 10^-6 M IKr channel blocker Sotalol", "assay_type": "functional, Cavia porcellus, Heart right ventricle"}, "[9]": {"assay": "Ionotropic effect in guinea pig ventricle papillary muscles assessed as lengthening of 50% repolarized cardiac action potential duration time at 10^-4 M by microelectrode technique relative to untreated control (reference value: 132 to 176 APD50 ms)", "assay_type": "functional, Cavia porcellus, Papillary muscle"}, "[10]": {"assay": "Ionotropic effect in guinea pig right ventricle papillary muscles assessed as contraction force at 10^-6 M by force transduction assay relative to untreated control (reference value: 100%) in presence of 3.1 x 10^-6 M inward rectifier current blocker BaCl2", "assay_type": "functional, Cavia porcellus, Heart right ventricle"}, "[11]": {"assay": "as §2, with “25%” for “90%”, “120” for “209”, “131 APD25” for “222 APD50”", "assay_type": "functional, Cavia porcellus"}, "[12]": {"assay": "Vasodilatory activity in human vena saphena magna assessed as reduction in phenylephrine-induced smooth muscle contraction at 0.1 uM", "assay_type": "functional", "set-up": "scale not given: the % may be the effect or the level left", "how_it_was_run": "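Saphenous vein rings came from 37 CABG patients. They were bathed in Tyrode's solution (mM: NaCl 137, KCl 5.4, CaCl2 1.8, MgCl2 0.9, Tris HCl 10, glucose 5; pH 7.4), equilibrated 45–60 min and washed every 15 min. Rings were precontracted with 10^-4 M phenylephrine, then given cumulative test agent at 10^-7 to 10^-4 M. Isometric relaxation was recorded, as means ± SE.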"}, "[13]": {"assay": "Ionotropic effect in guinea pig ventricle papillary muscles assessed as lengthening of 10% repolarized cardiac action potential duration time at 10^-6 M by microelectrode technique relative to untreated control (reference value: 37 to 47 APD10 ms)", "assay_type": "functional, Cavia porcellus, Papillary muscle"}, "[14]": {"assay": "Ionotropic effect in guinea pig ventricle papillary muscles assessed as lengthening of 50% repolarized cardiac action potential duration time at 10^-7 M by microelectrode technique relative to untreated control (reference value: 132 to 176 APD50 ms)", "assay_type": "functional, Cavia porcellus, Papillary muscle"}, "[15]": {"assay": "Ionotropic effect in guinea pig ventricle papillary muscles assessed as lengthening of 90% repolarized cardiac action potential duration time at 10^-7 M by microelectrode technique relative to untreated control (reference value: 132 to 176 APD50 ms)", "assay_type": "functional, Cavia porcellus, Papillary muscle"}, "[16]": {"assay": "as §1, with “25%” for “50%”, “10^-4” for “10^-6”, “120” for “180”, “131 APD25” for “192 APD50”", "assay_type": "functional, Cavia porcellus"}, "[17]": {"assay": "Ionotropic effect in guinea pig ventricle papillary muscles assessed as lengthening of 10% repolarized cardiac action potential duration time at 10^-7 M by microelectrode technique relative to untreated control (reference value: 37 to 47 APD10 ms)", "assay_type": "functional, Cavia porcellus, Papillary muscle"}, "[18]": {"assay": "as §1, with “10%” for “50%”, “10^-4” for “10^-6”, “52” for “180”, “54 APD10” for “192 APD50”", "assay_type": "functional, Cavia porcellus"}, "[19]": {"assay": "as §2, with “50%” for “90%”, “10^-4” for “10^-7”, “180” for “209”, “192” for “222”", "assay_type": "functional, Cavia porcellus"}, "[20]": {"assay": "as §2, with “10^-6” for “10^-7”", "assay_type": "functional, Cavia porcellus"}, "[21]": {"assay": "as §2, with “10%” for “90%”, “10^-5” for “10^-7”, “52” for “209”, “54 APD10” for “222 APD50”", "assay_type": "functional, Cavia porcellus"}}, "data": [{"smiles": "CCCOCCOC(=O)C1=C(C)NC=C([N+](=O)[O-])C1c1ccccc1OC(F)F", "note": "(stereo unspecified)", "values": [{"measurement": "Time", "setting": "[1]", "result": 219, "unit": "ms"}, {"measurement": "Time", "setting": "[2]", "result": 231, "unit": "ms"}, {"measurement": "Time", "setting": "[3]", "result": 237, "unit": "ms"}, {"measurement": "Time", "setting": "[4]", "result": 250.8, "unit": "ms"}, {"measurement": "Time", "setting": "[5]", "result": 59.6, "unit": "ms"}, {"measurement": "Time", "setting": "[6]", "result": 224, "unit": "ms"}, {"measurement": "Time", "setting": "[7]", "result": 148, "unit": "ms"}, {"measurement": "Activity", "setting": "[8]", "result": 154.8, "unit": "%"}, {"measurement": "Time", "setting": "[9]", "result": 222, "unit": "ms"}, {"measurement": "Activity", "setting": "[10]", "result": 118, "unit": "%"}, {"measurement": "Time", "setting": "[11]", "result": 146.5, "unit": "ms"}, {"measurement": "Activity", "setting": "[12]", "result": 26, "unit": "%"}, {"measurement": "Time", "setting": "[13]", "result": 41.4, "unit": "ms"}, {"measurement": "Time", "setting": "[14]", "result": 188.5, "unit": "ms"}, {"measurement": "Time", "setting": "[15]", "result": 221.6, "unit": "ms"}, {"measurement": "Time", "setting": "[16]", "result": 164.8, "unit": "ms"}, {"measurement": "Time", "setting": "[17]", "result": 40, "unit": "ms"}, {"measurement": "Time", "setting": "[18]", "result": 65, "unit": "ms"}, {"measurement": "Time", "setting": "[19]", "result": 238, "unit": "ms"}, {"measurement": "Time", "setting": "[20]", "result": 250.7, "unit": "ms"}, {"measurement": "Time", "setting": "[21]", "result": 63.4, "unit": "ms"}]}]}
